The record followed here is ChEMBL document CHEMBL3272055, “2,3-Disubstituted 1,8-naphthyridines as potential diuretic agents. 2. 5,7-Dimethyl derivatives” (J Med Chem, 1977).

Data set [1] has as its system Rattus norvegicus. As to the kind of experiment: Ratio of natriuretic activity in nonloaded rat assessed as increase in Na+ secretion at 15 mg/kg to kaliuretic activity in nonloaded rat assessed as increase in K+ secretion at 15 mg/kg. The method in brief: (§1)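 Nonloaded rats dosed at 2 or 15 mg/kg. Urine was collected cumulatively over 6 h and urine volume, Na+ and K+ (mequiv) measured. Values are means of eight rats, reported as drug versus control, with the Na+/K+ ratio derived from these.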

The test system of data set [2] is Rattus norvegicus. As to the kind of experiment: Diuretic activity in nonloaded rat assessed as urine volume at 15 mg/kg after 6 hrs relative to control. The data set is classed as functional. The essentials:
as §1

In data set [3] the test system is Rattus norvegicus. As to the kind of experiment: Diuretic activity in saline-loaded Wistar albino rat assessed as increase of saline-load excretion at 15 mg/kg, ip measured for 6 hrs relative to control. The data set is classed as functional, Urine. The settings on record: route intraperitoneal. The essentials: (§2)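 Saline-loaded rats given compound ip, screened at 15 mg/kg, with actives retested at 2 mg/kg. Diuresis was read as urine volume output over 6 h by a modified Lipschitz method and expressed as % of the saline load excreted, as an increase over controls. A response under 21.8% above control was counted insignificant. Activity was also expressed relative to triamterene.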

For data set [4], the system named is Rattus norvegicus. As to the kind of experiment: Diuretic activity in saline-loaded Wistar albino rat assessed as increase of saline-load excretion at 2 mg/kg, ip measured for 6 hrs relative to control. The class given is functional, Urine. As to conditions: route intraperitoneal. The method in brief:
as §2

Data set [5] concerns Rattus norvegicus. The experiment in a line: Toxicity in nonloaded rat assessed as kaluretic effect by measuring increase in K+ secretion at 15 mg/kg after 6 hrs relative to control. As to conditions: in vivo. Set-up: dose 15 mg/kg. The class given is organism-based. The essentials: as §1
Data set [6] relates to Rattus norvegicus. As to the kind of experiment: Natriuretic activity in nonloaded rat assessed as increase in Na+ secretion at 15 mg/kg after 6 hrs relative to control. The data set is classed as functional. The essentials:
as §1

The subject of data set [7] is Rattus norvegicus. As to the kind of experiment: Diuretic activity in saline-loaded Wistar albino rat assessed as increase of saline-load excretion at 15 mg/kg, ip measured for 6 hrs relative to triamterene. The data set is classed as functional, Urine. As to conditions: route intraperitoneal. The method in brief:
as §2

Data set [8] concerns Rattus norvegicus. As to the kind of experiment: Ratio of natriuretic activity in nonloaded rat assessed as increase in Na+ secretion at 2 mg/kg to kaliuretic activity in nonloaded rat assessed as increase in K+ secretion at 2 mg/kg. The method in brief:
as §1

In data set [9] the test system is Rattus norvegicus. The experiment in a line: Diuretic activity in saline-loaded Wistar albino rat assessed as increase of saline-load excretion at 2 mg/kg, ip measured for 6 hrs relative to triamterene. The class given is functional, Urine. As to conditions: route intraperitoneal. The essentials: as §2
The test system of data set [10] is Rattus norvegicus. As to the kind of experiment: Toxicity in nonloaded rat assessed as kaluretic effect by measuring increase in K+ secretion at 2 mg/kg after 6 hrs relative to control. Set-up: dose 2 mg/kg. The class given is organism-based. As to conditions: in vivo. The method in brief: as §1
Data set [11] relates to Rattus norvegicus. The experiment in a line: Natriuretic activity in nonloaded rat assessed as increase in Na+ secretion at 2 mg/kg after 6 hrs relative to control. The class given is functional. The method in brief:
as §1

Data set [12] relates to Rattus norvegicus. The experiment in a line: Diuretic activity in nonloaded rat assessed as urine volume at 2 mg/kg after 6 hrs relative to control. The class given is functional. The essentials: as §1

Structures are written as SMILES.

Consider `Nc1nc(N)c2nc(-c3ccccc3)c(N)nc2n1` [TRIAMTERENE], for which the Ratio with Rattus norvegicus [1] was 5.84. The Activity with Rattus norvegicus [2] turned out to be 4.9 mL; with Rattus norvegicus [3] it was 57.8%; in the data set on Rattus norvegicus [4], 34.5%; in the data set on Rattus norvegicus [5], 0.136 milliequivalent; in the data set with Rattus norvegicus [6], 0.804 milliequivalent.

Consider `COC(=O)c1cc2c(C)cc(C)nc2nc1N`, for which, in the data set with Rattus norvegicus [1], the Ratio is listed as 1.05. For the same compound, the Activity in the data set on Rattus norvegicus [2] was 1.6 mL; with Rattus norvegicus [3], 47.3%; in the data set with Rattus norvegicus [4], less than 21.8%; in the data set with Rattus norvegicus [5], 0.21 milliequivalent; in the data set with Rattus norvegicus [6], 0.221 milliequivalent. Also, the “fold change (FC)” value in the data set on Rattus norvegicus [7] is listed as 0.82.

On to `CCCNC(=O)c1cc2c(C)cc(C)nc2nc1N`, for which, in the data set on Rattus norvegicus [1], the Ratio is 1.64. In addition, the Activity with Rattus norvegicus [2] is 3.9 mL; in the data set with Rattus norvegicus [3] it was 53.7%; in the data set on Rattus norvegicus [4], less than 21.8%; in the data set with Rattus norvegicus [5], 0.25 milliequivalent; in the data set on Rattus norvegicus [6], 0.41 milliequivalent. For the same compound, the “fold change (FC)” value with Rattus norvegicus [7] is given as 0.93.

With `CCCCNC(=O)c1cc2c(C)cc(C)nc2nc1N`, the Ratio is 1.71 with Rattus norvegicus [1] and 2.17 in the data set with Rattus norvegicus [8]. The Activity in the data set with Rattus norvegicus [2] came to 4.1 mL; in the data set on Rattus norvegicus [3], 152.7%; in the data set on Rattus norvegicus [4] it was 43.2%; in the data set on Rattus norvegicus [10], 0.217 milliequivalent; in the data set on Rattus norvegicus [11], 0.471 milliequivalent; in the data set on Rattus norvegicus [12] it was 3.7 mL. In addition, the Activity stood at 0.25 milliequivalent in the data set with Rattus norvegicus [5] and 0.427 milliequivalent with Rattus norvegicus [6]. Moreover, the “fold change (FC)” value with Rattus norvegicus [9] was determined as 1.25; with Rattus norvegicus [7], 2.64.

As for `CCCCCNC(=O)c1cc2c(C)cc(C)nc2nc1N`, in the data set with Rattus norvegicus [1], the Ratio came out at 1.48. The Activity in the data set on Rattus norvegicus [2] was 2.9 mL; in the data set with Rattus norvegicus [3], 23.4%; in the data set on Rattus norvegicus [4], less than 21.8%; in the data set with Rattus norvegicus [5], 0.263 milliequivalent; with Rattus norvegicus [6], 0.39 milliequivalent. Also, the “fold change (FC)” value in the data set on Rattus norvegicus [7] was 0.4.

On to `CCNC(=O)c1cc2c(C)cc(C)nc2nc1N`, for which the Ratio with Rattus norvegicus [1] was 1.64. Moreover, the Activity is 3.7 mL with Rattus norvegicus [2]; 47.7% with Rattus norvegicus [3]; less than 21.8% with Rattus norvegicus [4]; 0.301 milliequivalent in the data set on Rattus norvegicus [5]; 0.495 milliequivalent in the data set on Rattus norvegicus [6]. The “fold change (FC)” value with Rattus norvegicus [7] came out at 0.83.

As for `Cl.NC(=O)c1cc2cccnc2nc1N.O`, the Ratio with Rattus norvegicus [1] is 4.75. In addition, the Activity amounted to 5.3 mL in the data set on Rattus norvegicus [2]; 67.5% with Rattus norvegicus [3]; 62.9% in the data set on Rattus norvegicus [4]; 0.161 milliequivalent in the data set on Rattus norvegicus [5]; 0.765 milliequivalent in the data set with Rattus norvegicus [6]. Also, the “fold change (FC)” value was 3 in the data set on Rattus norvegicus [9] and 1.41 in the data set with Rattus norvegicus [7].
